Experimental findings from PubChem BioAssay AID493249 (Broad Institute, 2011) are described below.

“And” between values parts separate entries of the source, which are not always exact repeats. Identical values can stand only once. The source made the active and inactive calls.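 How the source made its calls: active means compounds lowering cell viability with a fitted IC50 within ten times their top tested dose; inconclusive means flat viability loss of 30 to 70 percent, or poor fit; inactive means the rest.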

The first assay concerns U2OS HRE-luc cells, viability toxicity counter-screen, CellTiter-Glo. The assay can be described thus: viability of U2OS HRE-luciferase line – cell-based, dry powder, set 7, cytotoxicity control for HIF pathway activator project, dose response (AID 493249).
Conditions: not given
In outline: (§1)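 System: human osteosarcoma U2OS cells stably expressing 3×HRE-luciferase reporter. Medium: phenol red-free DMEM with 10% FBS. Measure: compound toxicity as loss of cell viability. Timing: 24 h cell attachment, then 24 h compound exposure, 37 °C. Dosing: 8-point 3-fold dilution series, 7.5 mM top stock. Signal: CellTiter-Glo luminescence.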
For orientation: IC50 means the concentration that inhibits the measured activity by half. In the case of `Cn1c(-c2ccccc2)cnc1Nc1nc(-c2ccccn2)nnc1-c1ccccc1`, the IC50 was 34.8 µM.

With `c1ccc(-c2nnc(-c3ccccn3)nc2NCc2ccccn2)cc1`, the IC50 is > 38 µM (inactive).

With `c1ccc(-c2nnc(Nc3nc(-c4ccccn4)nnc3-c3ccccc3)s2)cc1`, the IC50 was > 38 µM (inactive).

Take `O=C(c1cc(-c2ccccc2)on1)N1CCN(c2ccncc2)CC1`: the IC50 was > 38 µM (inactive).

Turning to `O=C(NCCN1CCCCC1)c1cc(-c2ccccc2)on1`, the IC50 is > 38 µM (inactive).

As for `c1ccc(-c2nnc(-c3ccccn3)nc2N2CCN(c3ccncc3)CC2)cc1`, the IC50 was > 38 µM (inactive).

Regarding `c1ccc(-c2csc(Nc3nc(-c4ccccn4)nnc3-c3ccccc3)n2)cc1`, the IC50 was > 38 µM (inactive).

With `c1ccc(-c2nnc(-c3ccccn3)nc2N2CCC(N3CCOCC3)CC2)cc1`, the IC50 was > 38 µM (inactive).

For the compound `Oc1ccc(CN2CCC3CCCCC3C2)c2cccnc12` (centres undefined), the IC50 is > 38 µM (inactive).

As for `c1ccc(-c2nnc(-c3ccccn3)nc2Nc2nc3ccccc3s2)cc1`, the IC50 was > 38 µM (inactive).

For `CC1CN(Cc2ccc(O)c3ncccc23)CC(C)O1` (centres undefined), the IC50 was > 38 µM (inactive).

Tested on in another assay: not listed separately
The assay is described as above. To be noted: U2OS HRE-luc cells, viability toxicity counter-screen, CellTiter-Glo; at 38 µM (top of the series). Put shortly: as §1
In general terms: The purpose of a counterscreen is to sort out artefacts and off-target activity.
On to `c1ccc(-c2nnc(-c3ccccn3)nc2N2CCC(c3ccccc3)C2)cc1` (centres undefined), for which the activity change, negative = toxicity is -24.1% (inactive).

As to `O=C(Nc1ncc2ccccc2n1)c1cc(-c2ccccc2)on1`, the activity change, negative = toxicity was -4.1% (inactive).

`O=C(c1cc(-c2ccccc2)on1)N1CCC(N2CCOCC2)CC1`: the activity change, negative = toxicity was -9.91% (inactive).

Turning to `c1ccc(-c2nnc(-c3ccccn3)nc2NCc2cccnc2)cc1`, the activity change, negative = toxicity was 40.2% (inactive).

For the compound `Cc1ccc(CNC(=O)c2cc(-c3ccccc3)on2)cc1`, the activity change, negative = toxicity is 1.57% (inactive).

For `COc1ccccc1N1CCN(Cc2ccc(O)c3ncccc23)CC1`, the activity change, negative = toxicity was -18.6% (inactive).

Regarding `Clc1cccc(CNc2nc(-c3ccccn3)nnc2-c2ccccc2)c1`, the activity change, negative = toxicity is 2.17% (inactive).

As to `CN1CCN(C(=O)c2cc(-c3ccccc3)on2)CC1`, the activity change, negative = toxicity is 3.42% (inactive).

Regarding `Cc1ccccc1CNc1nc(-c2ccccn2)nnc1-c1ccccc1`, the activity change, negative = toxicity is -17.6% (inactive).

Consider `O=C(c1cc(-c2ccccc2)on1)N1CCC(CO)CC1`, for which the activity change, negative = toxicity was 1.17% (inactive).

On to `Cc1cccc(NC(=O)c2cc(-c3ccccc3)on2)n1`, for which the activity change, negative = toxicity is -0.352% (inactive).

For the compound `O=C(Nc1nc2ccccc2s1)c1cc(-c2ccccc2)on1`, the activity change, negative = toxicity was -1.46% (inactive).

With `c1ccc(-c2cnc(Nc3nc(-c4ccccn4)nnc3-c3ccccc3)s2)cc1`, the activity change, negative = toxicity is 1.53% (inactive).

In the case of `Cc1ccc(CNc2nc(-c3ccccn3)nnc2-c2ccccc2)cc1`, the activity change, negative = toxicity is -15.4% (inactive).

Consider `C=CCNc1nc(-c2ccccn2)nnc1-c1ccccc1`, for which the activity change, negative = toxicity was 3.09% (inactive).

For `N#CC1(c2ccccc2)CCN(Cc2ccc(O)c3ncccc23)CC1`, the activity change, negative = toxicity is 7.2% (inactive).

Consider `O=C(NC1CCc2ccccc2C1)c1cc(-c2ccccc2)on1` (centres undefined), for which the activity change, negative = toxicity is -10.6% (inactive).

Turning to `O=C(Nc1cn2ccccc2n1)c1cc(-c2ccccc2)on1`, the activity change, negative = toxicity was -3.68% (inactive).

For `O=C(NCCCO)c1cc(-c2ccccc2)on1`, the activity change, negative = toxicity is -3.27% (inactive).

Consider `c1ccc(-c2cccc(CNc3nc(-c4ccccn4)nnc3-c3ccccc3)c2)cc1`, for which the activity change, negative = toxicity was -2.36% (inactive).

Turning to `O=C(c1cc(-c2ccccc2)on1)N1CCC(N2CCCC2)CC1`, the activity change, negative = toxicity is -8.3% (inactive).

For `O=C(NCCCCO)c1cc(-c2ccccc2)on1`, the activity change, negative = toxicity is -16.3% (inactive).

In the case of `c1ccc(-c2nnc(-c3ccccn3)nc2NCC2CCCCC2)cc1`, the activity change, negative = toxicity is -26% (inactive).

Turning to `O=C(Nc1nnc(-c2ccccc2)s1)c1cc(-c2ccccc2)on1`, the activity change, negative = toxicity was -7.07% (inactive).

Turning to `c1ccc(CCNc2nc(-c3ccccn3)nnc2-c2ccccc2)cc1`, the activity change, negative = toxicity was -5.99% (inactive).

Take `Cc1ccccc1CNC(=O)c1cc(-c2ccccc2)on1`: the activity change, negative = toxicity was -4.19% (inactive).

On to `CC(C)(C)CCNc1nc(-c2ccccn2)nnc1-c1ccccc1`, for which the activity change, negative = toxicity was -13% (inactive) and -32.8% (inactive).

For `O=C(NCC1CC1)c1cc(-c2ccccc2)on1`, the activity change, negative = toxicity is -6.03% (inactive).

Turning to `c1ccc(-c2nnc(-c3ccccn3)nc2NCCCN2CCOCC2)cc1`, the activity change, negative = toxicity is 11% (inactive).

Regarding `O=C(NCCCn1ccnc1)c1cc(-c2ccccc2)on1`, the activity change, negative = toxicity is -7.78% (inactive).

As for `Cc1ccc(NC(=O)c2cc(-c3ccccc3)on2)cn1`, the activity change, negative = toxicity is -11.1% (inactive).

With `COc1ccc(CNc2nc(-c3ccccn3)nnc2-c2ccccc2)cc1`, the activity change, negative = toxicity was -2.05% (inactive).

As for `Cc1cccc(CNC(=O)c2cc(-c3ccccc3)on2)c1`, the activity change, negative = toxicity was -1.11% (inactive).

Take `OCC1CCN(c2nc(-c3ccccn3)nnc2-c2ccccc2)CC1`: the activity change, negative = toxicity is -13.9% (inactive).

Take `c1ccc(-c2nnc(-c3ccccn3)nc2NCC2CCOCC2)cc1`: the activity change, negative = toxicity is 20.8% (inactive).

For the compound `Oc1ccc(CN2CCC(Cc3ccccc3)CC2)c2cccnc12`, the activity change, negative = toxicity was -14.5% (inactive).

As for `OCC1CCN(Cc2ccc(O)c3ncccc23)CC1`, the activity change, negative = toxicity is -25% (inactive).

Turning to `O=C(Nc1cnc2ccccc2c1)c1cc(-c2ccccc2)on1`, the activity change, negative = toxicity is 0.164% (inactive).

For `c1ccc(-c2nnc(-c3ccccn3)nc2NCCN2CCOCC2)cc1`, the activity change, negative = toxicity was -9.28% (inactive).

For the compound `O=C(c1cc(-c2ccccc2)on1)N1CCc2cccnc21`, the activity change, negative = toxicity was -7.75% (inactive).

On to `c1ccc(-c2nnc(-c3ccccn3)nc2NCC2CC2)cc1`, for which the activity change, negative = toxicity is 8.28% (inactive).

Regarding `Oc1ccc(CNC2Cc3ccccc3C2)c2cccnc12`, the activity change, negative = toxicity was 0.726% (inactive).

Take `OCCCNc1nc(-c2ccccn2)nnc1-c1ccccc1`: the activity change, negative = toxicity is 4.98% (inactive).

Turning to `CC(C)(C)CCNC(=O)c1cc(-c2ccccc2)on1`, the activity change, negative = toxicity was -7.02% (inactive).

As for `O=C(Nc1ccc2ccccc2n1)c1cc(-c2ccccc2)on1`, the activity change, negative = toxicity is 9.02% (inactive).

`CC(Nc1nc(-c2ccccn2)nnc1-c1ccccc1)c1ccccc1` (centres undefined): the activity change, negative = toxicity is 0.427% (inactive).

As to `c1ccc(-c2nnc(-c3ccccn3)nc2NCCc2ccccn2)cc1`, the activity change, negative = toxicity is 4.22% (inactive).

`Cc1cccc(CNc2nc(-c3ccccn3)nnc2-c2ccccc2)c1`: the activity change, negative = toxicity is -16.7% (inactive).

For the compound `C[C@@H](Nc1nc(-c2ccccn2)nnc1-c1ccccc1)c1ccccc1`, the activity change, negative = toxicity is -13.6% (inactive).

On to `c1ccc(-c2nnc(-c3ccccn3)nc2N2CCC(C3CCCCC3)C2)cc1` (centres undefined), for which the activity change, negative = toxicity is 14.5% (inactive).

`Cc1cccc(Nc2nc(-c3ccccn3)nnc2-c2ccccc2)n1`: the activity change, negative = toxicity was -12.6% (inactive).

Take `O=C(Nc1nc(-c2ccccc2)cs1)c1cc(-c2ccccc2)on1`: the activity change, negative = toxicity is 13.9% (inactive).

`O=C(Nc1ncc(-c2ccccc2)o1)c1cc(-c2ccccc2)on1`: the activity change, negative = toxicity was 1.41% (inactive).

On to `Oc1ccc(CN2CCc3ccccc3C2)c2cccnc12`, for which the activity change, negative = toxicity was -16.2% (inactive).

Consider `O=C(NCCN1CCOCC1)c1cc(-c2ccccc2)on1`, for which the activity change, negative = toxicity is -16.1% (inactive).

Consider `O=C(NCc1ccccc1)c1cc(-c2ccccc2)on1`, for which the activity change, negative = toxicity was -7.7% (inactive).

Take `CN1CCN(c2nc(-c3ccccn3)nnc2-c2ccccc2)CC1`: the activity change, negative = toxicity is -13.4% (inactive).

Regarding `CN(C)c1nc(-c2ccccn2)nnc1-c1ccccc1`, the activity change, negative = toxicity was 2.11% (inactive).

Turning to `COc1cccc(CNc2nc(-c3ccccn3)nnc2-c2ccccc2)c1`, the activity change, negative = toxicity was -14.9% (inactive).

Regarding `CC(C)(C)OC(=O)N1CCN(Cc2ccc(O)c3ncccc23)CC1`, the activity change, negative = toxicity is 6.17% (inactive).

As to `CCCCNC(=O)c1cc(-c2ccccc2)on1`, the activity change, negative = toxicity is -11.5% (inactive).

For the compound `CN(C)CCNC(=O)c1cc(-c2ccccc2)on1`, the activity change, negative = toxicity is 14.4% (inactive).

With `Oc1ccc(CNC2CCc3ccccc32)c2cccnc12` (centres undefined), the activity change, negative = toxicity was -17.9% (inactive).

With `O=C(NCCCN1CCOCC1)c1cc(-c2ccccc2)on1`, the activity change, negative = toxicity is 0.736% (inactive).

With `Cn1c(-c2ccccc2)cnc1NC(=O)c1cc(-c2ccccc2)on1`, the activity change, negative = toxicity is -8.92% (inactive).

In the case of `O=C(NC1Cc2ccccc2C1)c1cc(-c2ccccc2)on1`, the activity change, negative = toxicity was -13.3% (inactive).

For `O=C(NCC1CCCCC1)c1cc(-c2ccccc2)on1`, the activity change, negative = toxicity is 0.869% (inactive).

As for `Cn1c(NC(=O)c2cc(-c3ccccc3)on2)nc2ccccc21`, the activity change, negative = toxicity was -0.865% (inactive).
